Test results: ChEMBL document CHEMBL1153526, “Design, synthesis, and pharmacological activities of dynorphin A analogues cyclized by ring-closing metathesis” (J Med Chem, 2009)

Biological target: Kappa-type opioid receptor (Rattus norvegicus) (UniProt P34975)
Test: Agonist activity at rat cloned kappa opioid receptor expressed in CHO cells assessed as inhibition of forskolin-induced cAMP production by scintillation counting relative to Dyn A-(1-13)NH2
Assay type: functional, cell-based
Conditions: concentration not given here
Procedure, shortened: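 CHO cells stably expressing cloned rat κ receptor, washed in F12 and labelled 4 h with [3H]adenine. Then 40 min at 37 °C with 50 μM forskolin, peptidase inhibitors (bestatin, captopril, L-leucyl-L-leucine) and peptide at 0.1–10,000 nM in 10-fold steps. [3H]cAMP isolated on cation exchange resin and alumina, [14C]cAMP added for recovery, scintillation counted. Efficacy relative to Dyn A-(1-13)NH2. Mean ± SEM, ≥3 assays.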

Kappa-type opioid receptor (Rattus norvegicus), sequence (P34975 whole entry): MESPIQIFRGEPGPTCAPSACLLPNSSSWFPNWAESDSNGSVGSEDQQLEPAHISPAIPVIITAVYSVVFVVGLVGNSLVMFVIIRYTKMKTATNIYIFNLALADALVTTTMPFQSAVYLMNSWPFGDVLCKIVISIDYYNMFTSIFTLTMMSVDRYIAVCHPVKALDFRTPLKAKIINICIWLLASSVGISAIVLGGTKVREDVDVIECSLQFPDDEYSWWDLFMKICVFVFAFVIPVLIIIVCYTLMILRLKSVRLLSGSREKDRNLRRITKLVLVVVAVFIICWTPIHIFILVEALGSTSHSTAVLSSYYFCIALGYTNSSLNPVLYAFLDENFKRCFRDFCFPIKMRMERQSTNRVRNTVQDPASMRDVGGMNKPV

Row | SMILES | inhibition [%]
1 | CC[C@H](C)[C@H](NC(=O)[C@H](CCCN=C(N)N)NC(=O)[C@H](CCCN=C(N)N)NC(=O)[C@H](CC(C)C)NC(=O)[C@H](Cc1ccccc1)NC(=O)CNC(=O)CNC(=O)[C@@H](N)Cc1ccc(O)cc1)C(=O)N[C@@H](CCCN=C(N)N)C(=O)N1CCC[C@H]1C(=O)N[C@@H](CCCCN)C(N)=O | 100
2 | N=C(N)NCCC[C@@H]1NC(=O)[C@@H](NC(=O)[C@H](Cc2ccccc2)NC(=O)CNC(=O)CNC(=O)[C@@H](N)Cc2ccc(O)cc2)C/C=C\C[C@@H](C(=O)N[C@@H](CCCNC(=N)N)C(=O)N2CCC[C@H]2C(=O)N[C@@H](CCCCN)C(N)=O)NC(=O)[C@H](CCCNC(=N)N)NC1=O | 110
